NTR1 agonist = NTR1 (human) agonism; P30989; NTR1-U2OS beta-arrestin-GFP spot imaging, agonist mode; activation, % at 20 µM; 330,000 tested, 0.17% active; AID 493036;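 active means activation at or above 40% of the spot to cytoplasm intensity ratio, with at least 20 cells analyzed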;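 further: 0% = DMSO without peptide and 100% = 100 nM NTR1 peptide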
Target sequence (P30989 whole entry, looked up): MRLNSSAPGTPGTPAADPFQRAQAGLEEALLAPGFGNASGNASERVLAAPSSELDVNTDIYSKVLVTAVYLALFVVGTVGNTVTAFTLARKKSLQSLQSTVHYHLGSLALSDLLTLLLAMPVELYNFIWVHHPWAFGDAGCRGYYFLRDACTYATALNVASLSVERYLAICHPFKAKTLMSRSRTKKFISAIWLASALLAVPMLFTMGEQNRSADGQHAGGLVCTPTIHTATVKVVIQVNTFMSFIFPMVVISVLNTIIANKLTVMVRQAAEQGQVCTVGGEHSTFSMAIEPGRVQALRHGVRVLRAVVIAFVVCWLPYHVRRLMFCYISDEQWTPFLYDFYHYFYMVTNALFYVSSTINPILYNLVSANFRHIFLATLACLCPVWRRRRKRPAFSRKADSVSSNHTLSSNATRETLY
MC4R barr agon = human MC4R agonism via beta-arrestin | P32245 | U2OS MC4R beta-arrestin complementation, luminescence; percent of melanotan II response, DMSO zero | activation, % at 8.9 µM | 360,000 tested, 0.98% active | AID 540308;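 active means activation above a per-plate cutoff, the mean activation of sample wells on that plate plus 3 SD, cut at about 8% in these data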
Target sequence (P32245 whole entry, looked up): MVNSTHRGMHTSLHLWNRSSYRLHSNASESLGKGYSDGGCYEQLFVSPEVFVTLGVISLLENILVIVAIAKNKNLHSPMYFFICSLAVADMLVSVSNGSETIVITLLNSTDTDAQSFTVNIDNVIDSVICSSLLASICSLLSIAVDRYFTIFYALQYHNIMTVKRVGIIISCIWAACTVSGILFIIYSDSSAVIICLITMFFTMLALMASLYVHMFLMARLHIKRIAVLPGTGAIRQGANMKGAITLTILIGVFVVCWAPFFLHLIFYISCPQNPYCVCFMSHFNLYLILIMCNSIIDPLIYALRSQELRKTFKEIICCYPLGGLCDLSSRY
Tb MetRS inh = blocks T. brucei methionyl-tRNA synthetase activity; inhibition, % at 11.9 µM; 360,000 tested, 0.4% active; purified T. brucei MetRS, ATP depletion, Kinase-Glo luminescence;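 active means inhibition above a per-plate cutoff of the control wells' mean inhibition plus 3 SD, cut at about 5.5% in these data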;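 further: 0% = DMSO wells median and 100% = median of wells with control inhibitor compound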
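Test system: purified T. brucei MetRS enzyme. Also added: ATP, methionine and E. coli bulk tRNA substrates. Compound: 11.9 µM single point. Schedule: 15 min enzyme-compound preincubation, 2 h reaction, 10 min detection, 25 °C. Signal: luciferase luminescence of residual ATP, Kinase-Glo. Evaluation: percent inhibition versus plate control medians. Controls: DMSO wells, low control.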
aDG glyco up = alpha-DG glycosylation activation. Pro5-aDG cells, alpha-DG glycosylation AlphaScreen (IIH6); 0% Pro5, 100% B10-LARGE cell signal. activation, % at 10 µM. 360,000 tested, 0.22% active. AID 624168;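 active means activation of at least 8% versus controls, or a plate z-score of at least 8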;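 further: Pro5 are CHO cells carrying HIG-tagged alpha-DG that lacks glycosylation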
H9c2 TAG inh = reduces triacylglycerol accumulation in H9c2 cells. inhibition, % at 12.5 µM. Nile Red lipid (TAG) fluorescence; cells loaded with 200 µM oleic acid. 230,000 tested, 0.66% active;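 active means pattern-corrected inhibition of lipid staining of at least 50% with the nuclear-stain viability signal not falling by more than 50%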;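 further: 0% = DMSO wells and 100% = triacsin C control wells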
MC4R antagonist = human MC4R antagonism in cAMP assay; P32245; MC4R-expressing cells, MTII-stimulated cAMP, LANCE TR-FRET; inhibition, % at 6.5 µM; 360,000 tested, 0.48% active;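 active means inhibition above its plate's cutoff, the mean of tested wells on that plate plus 3 SD, cut at about 29% in these data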;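 further: 0% = Melanotan II alone and 100% = Melanotan II plus saturating MCL0020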
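material = U2OS cells stably expressing human melanocortin 4 receptor (MC4R) | also added = Melanotan II challenge | dosing = single nominal compound dose of 6.5 µM | detection = TR-FRET with Eu-cAMP and labeled anti-cAMP, 671 nm | replication = singlicate | timing = compound 30 min, challenge 1 h, detection 1 h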
TbMetRS confirm = Trypanosoma brucei MetRS inhibition confirmed | shares compounds with Tb MetRS inh | T. brucei MetRS enzyme, luminescence (ATP depletion) | inhibition, % at 11.9 µM | 1,400 tested, 93% active | AID 624412; in the data active means inhibition above about 7%
Jurkat tox = kills Jurkat cells in T. brucei MetRS counterscreen. shares compounds with Tb MetRS inh. Jurkat cells viability, ATP luminescence. 1,400 tested, 12% active. inhibition, % at 8.3 µM; in the data active means inhibition above about 15%;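 further: 0% = vehicle and 100% = reference inhibitor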
Tb MetRS inh FP = inhibits T. brucei methionyl tRNA synthetase in orthogonal FP test. shares compounds with Tb MetRS inh. purified T. brucei MetRS, fluorescence polarization. inhibition, % at 11.9 µM. 1,400 tested, 44% active. AID 651607; in the data active means inhibition above about 17%;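 further: 0% = vehicle wells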
Numbers without * were called inactive. Shown are actives, neighbours in structure and some others; about 2.4% of the full set was active somewhere.

Results for Nc1nc2nonc2nc1N1CCCCC1 ?
NTR1 agonist: 0.0; MC4R barr agon: -1.6; Tb MetRS inh: 7.1*; aDG glyco up: 0.0; H9c2 TAG inh: -5.8; MC4R antagonist: 1.8; TbMetRS confirm: 13.5*; Jurkat tox: 2.9; Tb MetRS inh FP: 2.9

What do the screens show for `O=c1[nH]c(CSc2ncnc3sccc23)nc2cc(C(F)(F)F)ccc12`?
NTR1 agonist: 6.9; MC4R barr agon: -2.2; Tb MetRS inh: 0.6; aDG glyco up: -0.1; H9c2 TAG inh: 1.0; MC4R antagonist: 9.7

How did COc1ccc(NC(=O)c2ccc(-n3cncn3)c([N+](=O)[O-])c2)cc1 do in these assays?
NTR1 agonist: 1.4; MC4R barr agon: -2.1; Tb MetRS inh: 6.2*; aDG glyco up: -0.2; H9c2 TAG inh: -1.4; MC4R antagonist: 1.9; TbMetRS confirm: 22.4*; Jurkat tox: 0.8; Tb MetRS inh FP: 7.5

How did COc1cc(N(Cc2ccccc2)Cc2ccccc2)c2ncn(C(C)C)c2c1 do in these assays?
NTR1 agonist: -0.1; MC4R barr agon: 3.4; Tb MetRS inh: -0.2; aDG glyco up: 0.1; H9c2 TAG inh: 2.6; MC4R antagonist: -5.6

How did COc1cccc(-c2cnc(C(O)c3cc(Cl)cc(Cl)c3)[nH]2)c1 (configuration not stated) do in these assays?
MC4R barr agon: 1.6; Tb MetRS inh: 54.5*; aDG glyco up: 0.0; H9c2 TAG inh: -2.6; MC4R antagonist: -2.7; TbMetRS confirm: 77.5*; Jurkat tox: 1.4; Tb MetRS inh FP: 56.9*

How did Cc1ccc(NC(=O)COC(=O)C2(c3ccc(Cl)cc3)CCCC2)cc1 do in these assays?
NTR1 agonist: 9.6; MC4R barr agon: 3.5; Tb MetRS inh: 6.9*; aDG glyco up: 0.6; MC4R antagonist: 4.8; TbMetRS confirm: 12.1*; Jurkat tox: 3.3; Tb MetRS inh FP: 11.9

What do the screens show for `CC(C)(C)c1ccc(OCC(=O)NNC(=O)Nc2ccccc2)cc1`?
NTR1 agonist: -0.5; MC4R barr agon: 1.1; Tb MetRS inh: 0.4; aDG glyco up: 0.0; MC4R antagonist: -1.7

What do the screens show for `CN(CC(=O)Nc1ccc(Cl)c(C(F)(F)F)c1)C(=O)c1ccc2c(c1)NC(=O)CS2`?
NTR1 agonist: 3.0; MC4R barr agon: 1.1; Tb MetRS inh: 6.6*; aDG glyco up: 0.0; H9c2 TAG inh: -0.4; MC4R antagonist: 5.6; TbMetRS confirm: 16.5*; Jurkat tox: -4.1; Tb MetRS inh FP: 8.1

Results for COc1cccc(-c2cnc(C(O)c3ccccc3)[nH]2)c1 (configuration not stated) ?
MC4R barr agon: -2.9; Tb MetRS inh: 0.1; aDG glyco up: 0.2; H9c2 TAG inh: -8.7; MC4R antagonist: 6.3

How did COc1cc(C(=O)OCC(=O)NCCCc2ccccc2)ccc1OCC(C)C do in these assays?
NTR1 agonist: -0.6; MC4R barr agon: -3.7; Tb MetRS inh: -0.2; aDG glyco up: -0.1; H9c2 TAG inh: -1.1; MC4R antagonist: 4.7

Results for C=CCNC(=S)NNC(=O)CSc1nc2ccccc2s1 ?
NTR1 agonist: 1.1; MC4R barr agon: -2.0; Tb MetRS inh: 7.6*; aDG glyco up: -0.1; MC4R antagonist: 11.0; TbMetRS confirm: 14.1*; Jurkat tox: 3.8; Tb MetRS inh FP: 0.7

How did Cc1ccc(S(=O)(=O)N2C[C@H]3C(=O)C[C@@H](c4ccccc4)N(S(=O)(=O)c4ccc(C)cc4)[C@H]3C[C@H]2c2cccc(C)c2)cc1 do in these assays?
Tb MetRS inh: -0.4; aDG glyco up: -0.2

What do the screens show for `Nc1sccc1C(=O)NCc1ccccc1`?
Tb MetRS inh: -0.8; aDG glyco up: 1.0

Results for Oc1cccc(Nc2nc(O)c(/C=C3\C=Nc4ccccc43)s2)c1 ?
NTR1 agonist: 3.0; MC4R barr agon: 3.1; Tb MetRS inh: 17.2*; aDG glyco up: -0.2; H9c2 TAG inh: 0.5; MC4R antagonist: -3.1; TbMetRS confirm: 21.4*; Jurkat tox: 5.1; Tb MetRS inh FP: 28.2*

What do the screens show for `O=C(Cn1c2[n+](c3ccc(C(F)(F)F)cc31)CCCCC2)Nc1ccccc1`?
NTR1 agonist: -1.2; MC4R barr agon: 2.0; Tb MetRS inh: 28.2*; aDG glyco up: 0.1; H9c2 TAG inh: 7.9; MC4R antagonist: 9.6; TbMetRS confirm: 35.4*; Jurkat tox: -5.8; Tb MetRS inh FP: 16.6

Results for Cc1cccc(NC(=O)CNC(=O)c2ccc(-n3cncn3)c([N+](=O)[O-])c2)c1C ?
NTR1 agonist: -0.7; MC4R barr agon: -1.4; Tb MetRS inh: 19.0*; aDG glyco up: -0.4; H9c2 TAG inh: 1.3; MC4R antagonist: 7.0; TbMetRS confirm: 51.4*; Jurkat tox: -6.1; Tb MetRS inh FP: 27.5*

How did Cc1ccc(C(=O)N2CCC3(CC2)Oc2ccc(Cl)cc2C(=O)C32CC(c3cccnc3)=NO2)s1 (configuration not stated) do in these assays?
NTR1 agonist: -4.2; MC4R barr agon: 1.2; Tb MetRS inh: 0.3; aDG glyco up: 0.0; H9c2 TAG inh: 1.1; MC4R antagonist: 5.2

How did Cc1c(C(=O)NCc2c(F)cc(F)cc2F)oc2ccc(S(=O)(=O)N3CCOCC3)cc12 do in these assays?
NTR1 agonist: -0.3; MC4R barr agon: 0.5; Tb MetRS inh: -0.1; aDG glyco up: 0.0; MC4R antagonist: 9.9

How did O=C(NC1CCCCC1)C(c1ccnc2ccccc12)N1CCc2ccccc2C1 (configuration not stated) do in these assays?
Tb MetRS inh: 0.3; aDG glyco up: -0.1

How did CC(=O)c1ccc(N2CCN(C(=O)CCCn3c(=O)[nH]c4ccc(Br)cc4c3=O)CC2)cc1 do in these assays?
NTR1 agonist: 6.6; MC4R barr agon: -1.8; Tb MetRS inh: 84.4*; aDG glyco up: 0.3; H9c2 TAG inh: -20.2; MC4R antagonist: 0.8; TbMetRS confirm: 104.0*; Jurkat tox: 3.7; Tb MetRS inh FP: 87.1*

What do the screens show for `CC1(C(=O)NCc2cccs2)Cc2c(-c3cccc(C(F)(F)F)c3)ccnc2O1` (configuration not stated)?
MC4R barr agon: -1.3; Tb MetRS inh: -1.4; aDG glyco up: -0.1; H9c2 TAG inh: 18.4; MC4R antagonist: -31.5

Results for CCn1c(SCC(=O)c2c[nH]c3ccccc23)nc2cc(S(=O)(=O)N3CCOCC3)ccc21 ?
NTR1 agonist: 2.6; MC4R barr agon: 2.1; Tb MetRS inh: 17.7*; aDG glyco up: -0.4; MC4R antagonist: 3.2; TbMetRS confirm: 81.6*; Jurkat tox: 2.5; Tb MetRS inh FP: 60.2*

How did NS(=O)(=O)c1cccc(NC(=O)CN2CCc3ccccc32)c1 do in these assays?
NTR1 agonist: -1.0; MC4R barr agon: -2.7; Tb MetRS inh: 9.2*; aDG glyco up: -0.5; H9c2 TAG inh: 2.3; MC4R antagonist: -2.2; TbMetRS confirm: 9.7*; Jurkat tox: 11.1; Tb MetRS inh FP: 6.4

Results for CCc1ccc(NC(=O)c2ccc(-n3cncn3)c([N+](=O)[O-])c2)cc1 ?
NTR1 agonist: 1.9; MC4R barr agon: -0.1; Tb MetRS inh: 13.2*; aDG glyco up: 0.4; H9c2 TAG inh: -3.9; MC4R antagonist: -1.7; TbMetRS confirm: 39.1*; Jurkat tox: 1.5; Tb MetRS inh FP: 20.4*
